From ChEMBL document CHEMBL4265867, “Affinity-based small fluorescent probe for NAD(P)H:quinone oxidoreductase 1 (NQO1). Design, synthesis and pharmacological evaluation” (Eur J Med Chem, 2017) come the findings set out here.

One may read the EC50 as the concentration giving half of the maximal effect. As a reminder, the IC50 is the concentration at which inhibition is half-maximal.

Test [1] deals with T1, NAD(P)H dehydrogenase [quinone] 1 (Homo sapiens, UniProt P15559). Put plainly: Binding affinity to recombinant human NQO1 by fluorescence polarization competition assay. The method, boiled down:
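Fluorescence polarization was read at 485 nm excitation and 535 nm emission in HEPES buffer. Free-probe mP was first measured over a range of probe concentrations without protein. For competition, wells held varying probe concentrations with NQO1 added from a 100 nM solution. IC50 was taken from a plot of % inhibition against concentration.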

Test [2] deals with T1, NAD(P)H dehydrogenase [quinone] 1. Briefly: Binding affinity to NQO1 in human A549 cells at 50 uM incubated for 10 mins by DAPI staining based fluorescence microscopy imaging. Format: cell-based. The gist of the method: (§1)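 A549 cells were rinsed with serum-free medium. Probe, from a 10 mM DMSO stock diluted in serum-free medium, was applied at 10 or 50 μM for 10 min at 37 °C, then washed off. For the inhibition condition, 10 μM DIC was co-incubated with the probe under the same conditions. Nuclei were stained with DAPI and cells imaged by laser scanning confocal microscopy.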

The target is the same in test [3]. Put plainly: Inhibition of recombinant human NQO1 assessed as reduction in oxidation of NADPH to NADP+ using b-lap as substrate and NADPH in presence of 0.14% (w/v) BSA.
For test [4] the target is unchanged. Put plainly: Binding affinity to NQO1 in human A549 cells at 10 uM incubated for 10 mins in presence of 10 uM DIC by DAPI staining based fluorescence microscopy imaging. Format: cell-based. The gist of the method: as §1
Test [5] shares this target. Put plainly: Binding affinity to NQO1 in human A549 cells at 10 uM incubated for 10 mins by DAPI staining based fluorescence microscopy imaging. Format: cell-based. The method, boiled down: as §1
Test [6] shares this target. Briefly: Binding affinity to NQO1 in human A549 cells at 50 uM incubated for 10 mins in presence of 10 uM DIC by DAPI staining based fluorescence microscopy imaging. Format: cell-based. The method, boiled down:
as §1

SMILES strings stand for the structures. Activity calls are given as the source filed them. No cut-off for these calls is given here.

Turning to `O=C1OC2(c3ccc(O)cc3Oc3cc(O)ccc32)c2ccc(NC(=S)NCCCCCCOc3ccc(/C=C/C(=O)c4c(O)c5ccccc5oc4=O)cc3)cc21`, in test [1], the EC50 amounted to 2.95 µM. Further, the outcome in test [2] and in test [5] was Active. For the same compound, the IC50 in test [3] was found to be 0.98 µM. Besides, the outcome in test [4] and in test [6] was inactive.
